Data on 3 compounds can be found in article PMC9671271 (ACS infectious diseases, 2022).

Series [1] is described as follows: Circular dichroism titration for Zn-induced dimerization/aggregation. It is filed as physicochemical. Particulars: CD, 0-50 μM Hist-5 with 250 μM ZnCl2, PPB (198 nm) or 98% TFE (222 nm), 25 °C; ellipticity linear up to 50 μM.
Series [2] deals with C. albicans cells. Briefly: Propidium iodide membrane permeability assay, confocal microscopy, yeast form. The series is classed as cell-based, Candida albicans SC5314. To be noted: for membrane disruption (PI leakage): 12.5 μM Hist-5, 7.5 μM PI, 5 min, RT, PPB.
A further series has as its system C. albicans. The series can be described thus: Two-dimensional broth microdilution checkerboard assay. It is filed as cell-based, Candida albicans SC5314.
Another series concerns C. albicans hyphae. Briefly: Propidium iodide membrane permeability assay, hyphal form. The series is classed as cell-based, Candida albicans SC5314. The essentials: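 Colony from YPD agar (30 °C, 24 h) grown 24 h in SD+ at 30 °C, 200 rpm, then diluted to OD600 0.1 in SD+ with 12.5 mM N-acetylglucosamine and grown 24 h at 37 °C, 200 rpm. Cells pelleted and resuspended in PPB pH 7.4, then given 12.5 μM test peptide, 7.5 μM PI, ± ZnCl2 (0.5, 1, 2 eq). Confocal imaging at 5 min, RT; PI excitation 488 nm, emission 600–700 nm.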

The subject of series [3] is C. albicans cells. Particulars: acid form of ZQ; stated as known, no reference given; cited from earlier work.

On to “DSHAKRHHGYKRKFHEKHHSHRGY [Hist-5, Histatin-5]”, for which, in series [1], the Zn-induced peptide dimerization/aggregation result is on record as “dimerization/aggregation is not occurring”. For the same compound, the “membrane disruption (PI leakage)” value is reported as “allows leakage of PI into the cytosol” with C. albicans cells [2] (no added Zn^2+), “did not cause dye leakage” in the series on C. albicans cells [2] (one or more molar equivalents of Zn^2+) and “internalization of PI” with C. albicans cells [2] (submolar equivalents of Zn^2+). Further, in the series with C. albicans (Zn^2+ concentration surpassing the Hist-5 concentration (Figure S9)), the “effect of Zn^2+ on fungicidal activity” value is “switched from promoting Hist-5 fungicidal activity to inhibiting it”. Further, the “effect of Zn^2+ supplementation on peptide activity” value with C. albicans (sub-inhibitory concentrations of Hist-5, strongest at 1:2 Zn^2+ to peptide (Figure S9)) is “increase in peptide activity”. Further, the “membrane activity on hyphae (PI leakage)” value with C. albicans hyphae (12.5 μM Hist-5, 7.5 μM PI, with Zn^2+ supplementation) is recorded as “protective effect against Hist-5-induced membrane disruption”; in the series with C. albicans hyphae (12.5 μM Hist-5 alone, 7.5 μM PI, 5 min, RT, PPB), “able to permeabilize the cell membrane”.
On to `O=C(O)CN(CCN(CC(=O)O)CC(=O)O)CC(=O)O` [EDTA, ethylenediaminetetraacetic acid], for which the “PI uptake into the cytosol” value in the series on C. albicans cells [2] (cells treated with EDTA and PI only, no peptide (Figure S14)) is “not observed”.
Take `Cc1ccc(S(=O)(=O)Nc2cc(OCC(=O)O)cc3ccc(C)nc23)cc1` [ZQ, 2-methyl-8-(toluene-p-sulfonamido)-6-quinolyloxyacetic acid]: in the series with C. albicans cells [3], the membrane permeability entry is reported as “poor membrane permeability”.
